1 compound from ChEMBL document CHEMBL4229344 (Eur J Med Chem, 2018) can be followed below.

The test system of one data set is NCI-H1703. Put plainly: Antiproliferative activity against human NCI-H1703 cells after 72 hrs by CellTiter-Glo or CCK-8 assay. Type of data set: functional. The following applies: NCI-H1703, 72 h. Summed up: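 Cells in RPMI 1640 with 10% FBS at 37 °C, 5% CO2, seeded at 1–3 × 10^4 cells/mL with serial compound dilutions for 72 h. Viability read by CellTiter-Glo luminescence or CCK-8 absorbance (450/655 nm), normalized to DMSO control.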
A general note: Cellular ATP, detected with luciferase, serves as a proxy for viable cell number.

Data set [1] deals with Proto-oncogene tyrosine-protein kinase receptor Ret (Homo sapiens), P07949 [M918T]. Nature of the data set: Binding affinity to human partial length RET M918T mutant (E713 to D1014 residues) expressed in bacterial expression system assessed as residual binding level at 1 uM by Kinomescan method relative to control. The procedure, abridged: (§1)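 Kinome-wide single-concentration binding screen (KINOMEscan) at 1 μM against a panel of 468 purified kinases and mutants. Read-out is relative binding of each kinase compared with control. Selectivity across the panel was summarised as an S(10) score.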
Proto-oncogene tyrosine-protein kinase receptor Ret (Homo sapiens), P07949 [M918T], sequence (P07949 whole entry M918T, the tested form may be a part): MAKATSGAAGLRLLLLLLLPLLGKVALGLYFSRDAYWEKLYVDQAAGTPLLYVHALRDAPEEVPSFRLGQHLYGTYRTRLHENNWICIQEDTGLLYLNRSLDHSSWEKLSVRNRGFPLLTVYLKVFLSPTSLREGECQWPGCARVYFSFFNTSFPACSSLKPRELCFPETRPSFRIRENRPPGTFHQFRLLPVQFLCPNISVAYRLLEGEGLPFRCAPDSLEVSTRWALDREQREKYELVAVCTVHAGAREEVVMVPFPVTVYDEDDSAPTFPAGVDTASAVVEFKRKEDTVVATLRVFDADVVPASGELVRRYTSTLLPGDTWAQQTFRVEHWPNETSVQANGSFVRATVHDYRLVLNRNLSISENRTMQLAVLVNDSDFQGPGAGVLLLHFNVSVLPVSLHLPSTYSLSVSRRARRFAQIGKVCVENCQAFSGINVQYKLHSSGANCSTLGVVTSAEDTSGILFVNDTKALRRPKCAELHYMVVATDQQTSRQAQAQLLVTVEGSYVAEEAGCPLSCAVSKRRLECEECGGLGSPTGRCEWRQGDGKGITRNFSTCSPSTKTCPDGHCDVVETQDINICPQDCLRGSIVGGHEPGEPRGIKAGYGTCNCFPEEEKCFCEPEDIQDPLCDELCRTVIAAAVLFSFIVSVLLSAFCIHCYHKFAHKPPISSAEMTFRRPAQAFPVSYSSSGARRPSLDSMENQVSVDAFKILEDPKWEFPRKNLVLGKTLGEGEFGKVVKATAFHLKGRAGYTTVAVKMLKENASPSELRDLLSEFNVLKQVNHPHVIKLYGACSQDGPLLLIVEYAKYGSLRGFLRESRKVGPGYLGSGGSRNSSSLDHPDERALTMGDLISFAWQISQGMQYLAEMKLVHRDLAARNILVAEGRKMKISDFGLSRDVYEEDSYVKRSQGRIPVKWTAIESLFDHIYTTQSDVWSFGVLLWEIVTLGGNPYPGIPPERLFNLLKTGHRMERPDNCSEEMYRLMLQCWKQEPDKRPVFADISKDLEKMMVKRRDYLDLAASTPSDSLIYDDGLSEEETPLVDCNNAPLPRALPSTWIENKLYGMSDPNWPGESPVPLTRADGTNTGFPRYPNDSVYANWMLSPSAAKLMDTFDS

The nature of data set [2]: Cmax in Sprague-Dawley rat at 10 mg/kg, po. Type of data set: ADME, organism-based. Further details: dose 10 mg/kg, route oral. Particulars: in vivo. The procedure, abridged: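 Male Sprague-Dawley rats, 6–8 weeks old and fasted overnight, dosed IV at 1 mg/kg or PO at 10 mg/kg. Formulation was 5% DMSO/40% PEG400/55% saline (1 mg/mL). Jugular blood collected on heparin from 1 min to 8 h (IV) or 5 min to 24 h (PO). Plasma separated by centrifugation at 2–8 °C and stored at −80 °C.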

In data set [3] the target is Serine/threonine-protein kinase PAK 5 (Homo sapiens) (UniProt Q9P286). Put plainly: Binding affinity to wild-type human partial length PAK7 (Y400 to H719 residues) expressed in bacterial expression system assessed as residual binding level at 1 uM by Kinomescan method relative to control. Summed up:
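KINOMEscan competition binding against a panel of 468 purified kinases/mutants, compound tested at 1 μM; readout is relative binding activity versus control.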

Data set [4] concerns the target Activin receptor type-1-like (Homo sapiens) (UniProt P37023). Put plainly: Binding affinity to wild-type human ACVRL1 (L164 to Q503 residues) expressed in bacterial expression system assessed as residual binding level at 1 uM by Kinomescan method relative to control. Summed up: (§2)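 Single-concentration (1 μM) competition-binding screen run by KINOMEscan against a panel of 468 purified kinases and mutants. The read-out is the relative binding activity of the test compound to each kinase.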

Data set [5] has as its target NUAK family SNF1-like kinase 2 (Homo sapiens) (UniProt Q9H093). Put plainly: Binding affinity to wild-type human partial length SNARK (P22 to A333 residues) expressed in mammalian expression system assessed as residual binding level at 1 uM by Kinomescan method relative to control.
The target in data set [6] is Aurora kinase C (Homo sapiens) (UniProt Q9UQB9). Nature of the data set: Binding affinity to wild-type human full length AURKC (M1 to S275 residues) expressed in bacterial expression system assessed as residual binding level at 1 uM by Kinomescan method relative to control. The procedure, abridged:
as §2

The subject of data set [7] is Tyrosine-protein kinase ABL1 (Homo sapiens), P00519 [Q252H]. Nature of the data set: Binding affinity to human non-phosphorylated ABL1 Q252H mutant (S229 to K512 residues) expressed in mammalian expression system assessed as residual binding level at 1 uM by Kinomescan method relative to control. The procedure, abridged:
as §1

Data set [8] addresses Calcium/calmodulin-dependent protein kinase type 1G (Homo sapiens) (UniProt Q96NX5). Nature of the data set: Binding affinity to wild-type human partial length CAMK1G (M1 to A342 residues) expressed in bacterial expression system assessed as residual binding level at 1 uM by Kinomescan method relative to control.
For data set [9], the target named is Serine/threonine-protein kinase PknB (Mycobacterium tuberculosis) (UniProt P9WI81). Put plainly: Binding affinity to wild-type Mycobacterium tuberculosis H37Rv ATCC 25618 partial length PKNB (M1 to G279 residues) expressed in mammalian expression system assessed as residual binding level at 1 uM by Kinomescan method relative to control. Summed up:
as §2

For data set [10], the target named is Dual specificity mitogen-activated protein kinase kinase 4 (Homo sapiens) (UniProt P45985). Put plainly: Binding affinity to wild-type human partial length MEK4 (S84 to D399 residues) expressed in mammalian expression system assessed as residual binding level at 1 uM by Kinomescan method relative to control.
Data set [11] addresses Angiopoietin-1 receptor (Homo sapiens) (UniProt Q02763). Nature of the data set: Binding affinity to wild-type human partial length TIE2 (N804 to T1112 residues) expressed in bacterial expression system assessed as residual binding level at 1 uM by Kinomescan method relative to control.
For data set [12], the target named is Tyrosine-protein kinase JAK1 (Homo sapiens) (UniProt P23458). Put plainly: Binding affinity to wild-type human partial length JAK1 JH2 pseudokinase domain (R537 to D855 residues) expressed in mammalian expression system assessed as residual binding level at 1 uM by Kinomescan method relative to control.
In data set [13] the target is Inhibitor of nuclear factor kappa-B kinase subunit alpha (Homo sapiens) (UniProt O15111). Put plainly: Binding affinity to wild-type human full length IKK-alpha (M1 to E745 residues) expressed in mammalian expression system assessed as residual binding level at 1 uM by Kinomescan method relative to control. The procedure, abridged:
as §2

Data set [14] addresses Focal adhesion kinase 1 (Homo sapiens) (UniProt Q05397). Nature of the data set: Binding affinity to wild-type human partial length FAK (D402 to R696 residues) expressed in bacterial expression system assessed as residual binding level at 1 uM by Kinomescan method relative to control.
Data set [15] has as its target Casein kinase I isoform alpha (Homo sapiens) (UniProt P48729). Put plainly: Binding affinity to wild-type human partial length CSNK1A1 (M1 to L450 residues) expressed in mammalian expression system assessed as residual binding level at 1 uM by Kinomescan method relative to control. Summed up:
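Kinome-wide competition binding screen against a panel of 468 purified kinases/mutants, with the test compound at a single concentration of 1 μM. Read-out is the relative binding activity of each kinase in the presence of compound.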

Data set [16] deals with Serine/threonine-protein kinase 36 (Homo sapiens) (UniProt Q9NRP7). Put plainly: Binding affinity to wild-type human partial length STK36 (M1 to T271 residues) expressed in bacterial expression system assessed as residual binding level at 1 uM by Kinomescan method relative to control.
For data set [17], the target named is Platelet-derived growth factor receptor alpha (Homo sapiens, UniProt P16234). Put plainly: Inhibition of PDGFRalpha (unknown origin) using poly(4:1 Glu,Tyr) peptide as substrate preincubated for 1 hr followed by addition of ATP and measured after 30 mins by ADP-Glo bioluminescence assay. For orientation: In ADP-Glo the light output rises with the ADP produced.
Platelet-derived growth factor receptor alpha, sequence (P16234 whole entry): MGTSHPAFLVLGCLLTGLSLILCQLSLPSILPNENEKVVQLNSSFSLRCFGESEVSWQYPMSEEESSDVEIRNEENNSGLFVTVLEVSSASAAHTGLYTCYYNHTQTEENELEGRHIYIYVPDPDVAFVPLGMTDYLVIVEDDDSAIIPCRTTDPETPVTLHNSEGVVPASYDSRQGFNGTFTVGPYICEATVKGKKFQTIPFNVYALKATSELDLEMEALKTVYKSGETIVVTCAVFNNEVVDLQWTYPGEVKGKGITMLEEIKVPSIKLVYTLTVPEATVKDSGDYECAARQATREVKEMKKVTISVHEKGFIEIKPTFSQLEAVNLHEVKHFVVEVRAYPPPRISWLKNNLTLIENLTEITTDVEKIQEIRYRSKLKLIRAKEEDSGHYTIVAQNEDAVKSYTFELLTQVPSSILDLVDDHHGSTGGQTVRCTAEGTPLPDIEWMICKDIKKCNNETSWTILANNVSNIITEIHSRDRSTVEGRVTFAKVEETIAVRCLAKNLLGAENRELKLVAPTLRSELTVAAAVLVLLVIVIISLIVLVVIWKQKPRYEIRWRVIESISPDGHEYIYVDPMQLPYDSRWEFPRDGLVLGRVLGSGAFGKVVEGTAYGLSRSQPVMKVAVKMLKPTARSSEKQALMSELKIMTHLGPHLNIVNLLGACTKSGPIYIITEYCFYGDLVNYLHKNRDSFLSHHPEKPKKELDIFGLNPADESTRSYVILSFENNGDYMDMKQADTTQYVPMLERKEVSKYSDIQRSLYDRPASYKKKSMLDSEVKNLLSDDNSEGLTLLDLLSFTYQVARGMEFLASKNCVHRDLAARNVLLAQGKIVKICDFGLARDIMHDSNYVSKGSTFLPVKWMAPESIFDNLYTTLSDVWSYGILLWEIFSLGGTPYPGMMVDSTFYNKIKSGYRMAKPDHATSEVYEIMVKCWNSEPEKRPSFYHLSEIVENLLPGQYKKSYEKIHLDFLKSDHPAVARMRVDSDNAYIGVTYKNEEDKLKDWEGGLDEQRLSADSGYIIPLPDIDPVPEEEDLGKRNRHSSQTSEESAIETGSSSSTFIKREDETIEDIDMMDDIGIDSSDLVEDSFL

In data set [18] the target is cAMP-dependent protein kinase catalytic subunit beta (Homo sapiens) (UniProt P22694). Nature of the data set: Binding affinity to wild-type human full length PKAC-beta (M1 to F351 residues) expressed in bacterial expression system assessed as residual binding level at 1 uM by Kinomescan method relative to control. Summed up: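 Single-concentration KINOMEscan (DiscoverX) binding screen at 1 μM against a panel of 468 purified kinases and mutants. The read-out is binding relative to control.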

The target of data set [19] is cGMP-dependent protein kinase 2 (Homo sapiens) (UniProt Q13237). Put plainly: Binding affinity to wild-type human partial length PRKG2 (S422 to F762 residues) expressed in mammalian expression system assessed as residual binding level at 1 uM by Kinomescan method relative to control.
cGMP-dependent protein kinase 2 (Homo sapiens), sequence (Q13237 whole entry, the tested form may be a part): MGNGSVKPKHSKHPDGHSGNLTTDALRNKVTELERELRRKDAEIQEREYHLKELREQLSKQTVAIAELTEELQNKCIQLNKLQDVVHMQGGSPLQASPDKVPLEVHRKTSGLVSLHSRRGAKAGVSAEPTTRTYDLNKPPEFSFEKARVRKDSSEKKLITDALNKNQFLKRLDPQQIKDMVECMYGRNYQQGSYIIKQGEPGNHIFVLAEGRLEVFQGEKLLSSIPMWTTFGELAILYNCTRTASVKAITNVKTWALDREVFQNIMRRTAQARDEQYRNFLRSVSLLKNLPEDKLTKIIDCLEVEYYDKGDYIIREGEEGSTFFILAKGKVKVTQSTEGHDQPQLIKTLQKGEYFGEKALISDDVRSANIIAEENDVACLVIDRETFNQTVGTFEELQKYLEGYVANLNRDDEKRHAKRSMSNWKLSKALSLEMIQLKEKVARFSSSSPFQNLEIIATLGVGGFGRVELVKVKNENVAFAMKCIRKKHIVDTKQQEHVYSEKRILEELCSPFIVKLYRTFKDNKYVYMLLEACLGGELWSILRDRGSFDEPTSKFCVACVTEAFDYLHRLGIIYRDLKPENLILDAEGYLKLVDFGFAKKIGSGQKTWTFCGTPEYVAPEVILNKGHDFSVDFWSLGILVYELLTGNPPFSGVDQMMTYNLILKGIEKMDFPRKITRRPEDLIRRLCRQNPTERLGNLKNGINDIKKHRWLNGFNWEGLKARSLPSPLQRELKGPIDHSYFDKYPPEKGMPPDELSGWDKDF

Molecules are shown by their SMILES.

Focal adhesion kinase 1 (Homo sapiens), sequence (Q05397 2-1052 limits assumed): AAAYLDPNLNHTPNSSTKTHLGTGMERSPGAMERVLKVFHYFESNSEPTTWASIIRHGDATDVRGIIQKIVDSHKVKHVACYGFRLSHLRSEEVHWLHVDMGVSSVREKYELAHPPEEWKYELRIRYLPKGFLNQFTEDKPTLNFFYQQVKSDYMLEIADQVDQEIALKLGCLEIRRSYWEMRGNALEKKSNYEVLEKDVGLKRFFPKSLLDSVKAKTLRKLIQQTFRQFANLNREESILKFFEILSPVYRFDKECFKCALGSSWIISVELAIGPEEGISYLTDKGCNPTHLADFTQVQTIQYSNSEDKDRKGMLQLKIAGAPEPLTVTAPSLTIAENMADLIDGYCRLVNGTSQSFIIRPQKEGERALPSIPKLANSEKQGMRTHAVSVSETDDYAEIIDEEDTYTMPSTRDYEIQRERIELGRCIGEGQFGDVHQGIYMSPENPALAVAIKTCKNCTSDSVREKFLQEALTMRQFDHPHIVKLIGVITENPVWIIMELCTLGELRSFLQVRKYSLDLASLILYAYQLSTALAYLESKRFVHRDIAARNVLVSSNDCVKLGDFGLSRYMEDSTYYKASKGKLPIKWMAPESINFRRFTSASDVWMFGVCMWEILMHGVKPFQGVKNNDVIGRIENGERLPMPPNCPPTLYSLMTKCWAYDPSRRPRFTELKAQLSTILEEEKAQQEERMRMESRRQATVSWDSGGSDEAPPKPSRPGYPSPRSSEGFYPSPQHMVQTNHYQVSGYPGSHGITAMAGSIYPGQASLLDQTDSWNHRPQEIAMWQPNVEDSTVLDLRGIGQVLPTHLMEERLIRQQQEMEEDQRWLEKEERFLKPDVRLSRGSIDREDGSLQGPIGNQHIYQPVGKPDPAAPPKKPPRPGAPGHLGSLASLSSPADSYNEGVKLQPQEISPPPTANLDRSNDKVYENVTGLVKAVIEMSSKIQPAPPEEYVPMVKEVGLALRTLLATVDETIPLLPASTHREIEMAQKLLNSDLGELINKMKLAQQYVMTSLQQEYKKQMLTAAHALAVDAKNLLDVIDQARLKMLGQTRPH
Aurora kinase C (Homo sapiens), sequence (Q9UQB9 whole entry, the tested form may be a part): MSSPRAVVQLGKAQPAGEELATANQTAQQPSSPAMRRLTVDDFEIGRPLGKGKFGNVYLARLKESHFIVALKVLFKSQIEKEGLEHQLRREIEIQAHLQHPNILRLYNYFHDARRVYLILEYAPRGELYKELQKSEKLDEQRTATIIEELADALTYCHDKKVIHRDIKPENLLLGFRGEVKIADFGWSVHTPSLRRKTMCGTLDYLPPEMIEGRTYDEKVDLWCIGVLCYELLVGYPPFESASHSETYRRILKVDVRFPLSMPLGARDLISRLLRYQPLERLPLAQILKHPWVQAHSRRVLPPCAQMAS
Calcium/calmodulin-dependent protein kinase type 1G (Homo sapiens), sequence (Q96NX5 whole entry, the tested form may be a part): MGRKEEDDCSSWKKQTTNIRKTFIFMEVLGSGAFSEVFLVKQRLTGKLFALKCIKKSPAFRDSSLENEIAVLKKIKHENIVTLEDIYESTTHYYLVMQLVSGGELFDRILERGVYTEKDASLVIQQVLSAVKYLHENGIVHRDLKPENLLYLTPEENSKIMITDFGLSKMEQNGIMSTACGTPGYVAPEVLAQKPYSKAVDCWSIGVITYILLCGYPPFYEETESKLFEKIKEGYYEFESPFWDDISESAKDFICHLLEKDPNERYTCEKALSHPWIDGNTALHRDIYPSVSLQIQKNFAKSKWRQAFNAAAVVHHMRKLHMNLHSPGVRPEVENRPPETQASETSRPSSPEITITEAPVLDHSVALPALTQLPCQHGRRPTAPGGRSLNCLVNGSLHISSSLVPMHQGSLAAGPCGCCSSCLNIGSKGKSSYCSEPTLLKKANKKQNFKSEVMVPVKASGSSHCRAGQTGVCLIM

The term GI50 denotes the concentration at which growth is held to half of that of the control. Low values mean more potent growth inhibition, high ones less potent growth inhibition. As a reminder, the Cmax is the peak of the concentration-time curve. In general, IC50 refers to the midpoint of a concentration-inhibition curve. A low value points to higher potency. `Cc1ccc(NC(=O)c2ccc(CN(CCN(C)C)C(=O)c3cccnc3)cc2)cc1Nc1nccc(-c2cccnc2)n1`: it took 5370 nM to inhibit growth with NCI-H1703 by half (GI50). The Activity worked out at 85% in data set [1]; 92% in data set [3]; 100% in data set [4]; 100% in data set [5]; 97% in data set [6]; 23% in data set [7]. Besides, the Activity in [8] came to 100%; in data set [9] it was 99%; in data set [10], 100%; in data set [11], 93%; in [12], 78%; in [13] it was 95%. For the same compound, the Activity in data set [14] was found to be 90%; in data set [15], 87%; in data set [16] it was 97%; in [18] it was 77%; in data set [19], 100%. The compound further showed a Cmax in data set [2] of 28.9 ng/mL. Inhibition in data set [17] was half-maximal at 132 nM (IC50).
